Assay results reported in ChEMBL document CHEMBL4152356, “Amphipathic sulfonamidobenzamides mimicking small antimicrobial marine natural products; investigation of antibacterial and anti-biofilm activity against antibiotic resistant clinical isolates” (Bioorg Med Chem, 2018).
Activity calls are given as the source filed them.

How the values were obtained:
Escherichia coli [1] = assay: Antibacterial activity against oxacillinase 48-producing Escherichia coli 50,579,417 clinical isolate after 24 hrs by microdilution method; type: functional; conditions: Escherichia coli, 50,579,417, 24 h
How it was run: (§1)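 Clinical isolate screen by broth microdilution with about 1-1.2 × 10^6 cells/ml and 24 h incubation. MIC is the lowest concentration with no growth. For isolate collections, MIC90 is the MIC inhibiting ≥90% of isolates. Multidrug resistance was defined as resistance to at least […] antimicrobial class.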

Klebsiella pneumoniae [2] = assay: Antibacterial activity against New Delhi metallo-beta-lactamase 1/oxacillinase 181-producing Klebsiella pneumoniae 50531633 clinical isolate after 24 hrs by microdilution method; type: functional; conditions: Klebsiella pneumoniae, 50531633, 24 h; how it was run: as §1
Enterococcus faecium [3] = assay: Antibacterial activity against vancomycin resistant Enterococcus faecium 50,901,530 clinical isolate after 24 hrs by microdilution method; type: functional; conditions: Enterococcus faecium, 50,901,530, 24 h
How it was run: (§2)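 Broth microdilution in Mueller-Hinton broth (modified CLSI M07-A9), clinical isolates at about 1-1.2 × 10^6 cells/ml. Inoculum mixed 1:1 with serial compound dilutions; stocks made in up to 100% DMSO, final DMSO ≤1%. Incubated 24 h.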

[4] = test system: Staphylococcus epidermidis; assay: Antibiofilm activity against Staphylococcus epidermidis RP62A ATCC 35984/CCUG 31568 incubated for 24 +/- 2 hrs by crystal violet staining based assay; type: functional
How it was run: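 Mature S. epidermidis RP62A biofilms: filtered overnight TSB culture adjusted to 2 McFarland, diluted in TSB with 1% glucose to about 6 × 10^6 CFU/ml, grown 24 ± 2 h at 37 °C static, then PBS-washed. Compounds in 50% TSBglu added for 24 ± 2 h at 37 °C. Biomass given as % of untreated control; ≥90% eradication threshold. Compounds tested at 2x, 5x and 10x MIC, 4-8 parallels on 2-3 plates, highest and lowest values excluded.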

Enterococcus faecium [5] = assay: Antibacterial activity against vancomycin resistant Enterococcus faecium 50,673,722 clinical isolate after 24 hrs by microdilution method; type: functional; conditions: Enterococcus faecium, 50,673,722, 24 h; how it was run: as §2
MRC5 = assay: Cytotoxicity against human MRC5 cells after 72 hrs by MTS assay; type: cell-based; conditions: MRC5, 72 h
How it was run: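 MRC-5 lung fibroblasts in DMEM with 10% FBS, 37 °C, 5% CO2; seeded at 4000 cells/well, adhered 24 h, medium replaced. Two-fold dilutions up to 100 µg/ml for 72 h, then MTS for 1 h and absorbance at 485 nm. Controls were 1% DMSO (negative) and 0.5% Triton X-100 (positive). EC50 is the concentration giving 50% inhibition of survival.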

Klebsiella pneumoniae [6] = assay: Antibacterial activity against New Delhi metallo-beta-lactamase 1-producing Klebsiella pneumoniae K6645 clinical isolate after 24 hrs by microdilution method; type: functional; conditions: K6645, 24 h; how it was run: as §1
Staphylococcus aureus [7] = assay: Antibacterial activity against methicillin resistant Staphylococcus aureus WIS clinical isolate after 24 hrs by microdilution method; type: functional; how it was run: as §2
Escherichia coli [8] = assay: Antibacterial activity against Escherichia coli ATCC 25922 after 48 hrs by microdilution method; type: functional; conditions: ATCC 25922, 48 h
How it was run: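 Broth microdilution (CLSI M07-A9, modified) in Mueller-Hinton broth; inoculum about 2.5-3 × 10^4 cells/ml mixed 1:1 with serial compound dilutions. Stock solutions in up to 100% DMSO, final DMSO ≤1%. Incubated 35 °C for 48 h.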

[9] = test system: Staphylococcus epidermidis; assay: Antibacterial activity against methicillin resistant Staphylococcus epidermidis RP62A ATCC 35984/CCUG 31568 after 48 hrs by microdilution method; type: functional; conditions: RP62A ATCC 35984/CCUG 31568, 48 h
How it was run: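 Broth microdilution (modified CLSI M07-A9) against the MRSE reference strain. Inoculum of about 2.5-3 × 10^4 cells/ml in Mueller-Hinton broth mixed 1:1 with serial compound dilutions; final DMSO ≤1%. Incubated 35 °C, 48 h.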

Escherichia coli [10] = assay: Antibacterial activity against Escherichia coli clinical isolates after 24 hrs by microdilution method; type: functional; how it was run: as §1
Acinetobacter baumannii = assay: Antibacterial activity against oxacillinase 23-producing Acinetobacter baumannii K44-35 clinical isolate after 24 hrs by microdilution method; type: functional; conditions: K44-35, 24 h; how it was run: as §2
Staphylococcus aureus [11] = assay: Antibacterial activity against Staphylococcus aureus clinical isolates after 24 hrs by microdilution method; type: functional; how it was run: as §1
Bacillus subtilis = assay: Induction of membrane disruption in Bacillus subtilis 168 expressing luciferase at 4 ug/ml […] by luminescence assay; type: functional, organism-based; conditions: subsp. subtilis str. 168

Row | SMILES | MIC (Escherichia coli [1]) | MIC (Klebsiella pneumoniae [2]) | MIC (Enterococcus faecium [3]) | MBIC=>90 [4] | MIC (Enterococcus faecium [5]) | EC50 (MRC5) | MIC (Klebsiella pneumoniae [6]) | MIC (Staphylococcus aureus [7]) | MIC (Escherichia coli [8]) | MIC [9] | MIC (Escherichia coli [10]) | MIC (Acinetobacter baumannii) | MIC (Staphylococcus aureus [11]) | Activity (Bacillus subtilis)
1 | CN(c1ccc(C(=O)NCCCNC(=N)N)cc1)S(=O)(=O)c1cc(C(C)(C)C)cc(C(C)(C)C)c1.Cl | ≥ 32 µg/mL | ≥ 32 µg/mL | 16 µg/mL | 40 µg/mL | 16 µg/mL | 36 µg/mL | 32 µg/mL | 8 µg/mL | 16 µg/mL | 4 µg/mL | 16 µg/mL | ≥ 32 µg/mL | 4 µg/mL | Active
2 | CC(C)(C)c1cc(C(C)(C)C)cc(S(=O)(=O)Nc2cc3ccccc3cc2C(=O)NCCNC(=N)N)c1.Cl | ≥ 32 µg/mL | > 32 µg/mL | 8 µg/mL | 40 µg/mL | 8 µg/mL | 55 µg/mL | 32 µg/mL | 8 µg/mL | 8 µg/mL | 4 µg/mL | 8 µg/mL | 32 µg/mL | 4 µg/mL | 
